From ChEMBL document CHEMBL4376838, “Discovery of Novel Celastrol Derivatives as Hsp90-Cdc37 Interaction Disruptors with Antitumor Activity” (J Med Chem, 2019)

What was measured:
[1] = tested on: A549; assay: Antiproliferative activity against human A549 cells assessed as inhibition of cell growth at 0.5 uM incubated for 48 hrs by MTT assay relative to control; type: functional; details: A549, 48 h, read-out: GI
[2] = tested on: HOS; assay: Antiproliferative activity against human HOS cells assessed as inhibition of cell growth incubated for 48 hrs by MTT assay; type: functional, cell-based
Method in brief: (§1)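 MTT read-out. Cells seeded at 5.0 × 10⁴ cells/ml and cultured 24 h, then exposed to the drug over a range of concentrations for 48 h, with matching DMSO as control. MTT (5 mg/ml) added for 4 h, supernatant removed, formazan dissolved in DMSO, OD read at 570 nm. Run in triplicate, mean ± SD (n = 3).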

[3] = tested on: MCF7; assay: Antiproliferative activity against human MCF7 cells assessed as inhibition of cell growth incubated for 48 hrs by MTT assay; type: functional, cell-based; details: MCF7, 48 h; method in brief: as §1
[4] = tested on: HepG2; assay: Antiproliferative activity against human HepG2 cells assessed as inhibition of cell growth incubated for 48 hrs by MTT assay; type: functional, cell-based; details: HepG2, 48 h; method in brief: as §1
[5] = tested on: A549; assay: Antiproliferative activity against human A549 cells assessed as inhibition of cell growth incubated for 48 hrs by MTT assay; type: functional, cell-based; details: A549, 48 h; method in brief: as §1
[6] = tested on: A549; assay: Antiproliferative activity against human A549 cells assessed as inhibition of cell growth at 1.5 uM incubated for 48 hrs by MTT assay relative to control; type: functional; details: A549, 48 h, read-out: GI

COC(=O)CSC1C=C2C(C)(CC[C@@]3(C)[C@@H]4C[C@](C)(C(=O)OCCCOC(=O)/C=C(\C#N)c5ccc(F)cc5)CC[C@]4(C)CC[C@]23C)c2cc(OC(C)=O)c(OC(C)=O)c(C)c21 (single isomer, unassigned)
inhibition of growth at 0.5 µM [1]: 20.5%

COC(=O)[C@]12CCC(C)(C)C[C@H]1[C@H]1C(=O)C=C3[C@@]4(C)C=C(C#N)C(=O)C(C)(C)[C@@H]4CC[C@@]3(C)[C@]1(C)CC2 [BARDOXOLONE METHYL]
IC50 [2]: 660 nM
IC50 [3]: 850 nM
IC50 [4]: 520 nM
IC50 [5]: 520 nM

CC1=C(O)C(=O)C=C2C1=CC=C1[C@@]2(C)CC[C@@]2(C)[C@@H]3C[C@](C)(C(=O)OC/C=C/COC(=O)/C=C(\C#N)c4ccccc4)CC[C@]3(C)CC[C@]12C
IC50 [2]: 4780 nM
IC50 [3]: 2860 nM
IC50 [4]: 3450 nM
IC50 [5]: 3540 nM

CC1=C(O)C(=O)C=C2C1=CC=C1[C@@]2(C)CC[C@@]2(C)[C@@H]3C[C@](C)(C(=O)OCCOC(=O)/C(C#N)=C/c4ccc(F)cc4)CC[C@]3(C)CC[C@]12C
inhibition of growth at 1.5 µM [6]: 26.1%

CC1=C(O)C(=O)C=C2C1=CC=C1[C@@]2(C)CC[C@@]2(C)[C@@H]3C[C@](C)(C(=O)OCCOC(=O)/C=C(\C#N)c4ccc(C)cc4)CC[C@]3(C)CC[C@]12C
inhibition of growth at 1.5 µM [6]: 20.4%

CC1=C(O)C(=O)C=C2C1=CC=C1[C@@]2(C)CC[C@@]2(C)[C@@H]3C[C@](C)(C(=O)OCCCCOC(=O)/C(C#N)=C/c4ccc(C)cc4)CC[C@]3(C)CC[C@]12C
inhibition of growth at 1.5 µM [6]: 16.5%

COc1ccc(/C(C#N)=C/C(=O)OCCOC(=O)[C@]2(C)CC[C@]3(C)CC[C@]4(C)C5=CC=C6C(=CC(=O)C(O)=C6C)[C@]5(C)CC[C@@]4(C)[C@@H]3C2)cc1
IC50 [2]: 1140 nM
IC50 [3]: 970 nM
inhibition of growth at 1.5 µM [6]: 48.1%
IC50 [4]: 970 nM
IC50 [5]: 1790 nM

COc1ccc(/C=C(\C#N)C(=O)OCCCOC(=O)[C@]2(C)CC[C@]3(C)CC[C@]4(C)C5=CC=C6C(=CC(=O)C(O)=C6C)[C@]5(C)CC[C@@]4(C)[C@@H]3C2)cc1
inhibition of growth at 1.5 µM [6]: 18.6%

CC1=C(O)C(=O)C=C2C1=CC=C1[C@@]2(C)CC[C@@]2(C)[C@@H]3C[C@](C)(C(=O)OCCCCOC(=O)/C=C(\C#N)c4ccc(C(F)(F)F)cc4)CC[C@]3(C)CC[C@]12C
inhibition of growth at 1.5 µM [6]: 18.3%

CC1=C(O)C(=O)C=C2C1=CC=C1[C@@]2(C)CC[C@@]2(C)[C@@H]3C[C@](C)(C(=O)OCCOC(=O)/C=C(\C#N)c4ccc(F)cc4)CC[C@]3(C)CC[C@]12C
IC50 [2]: 2180 nM
IC50 [3]: 2350 nM
inhibition of growth at 1.5 µM [6]: 65.9%
IC50 [4]: 3890 nM
IC50 [5]: 1020 nM

CC1=C(O)C(=O)C=C2C1=CC=C1[C@@]2(C)CC[C@@]2(C)[C@@H]3C[C@](C)(C(=O)OCCCOC(=O)/C(C#N)=C/c4ccc(C(F)(F)F)cc4)CC[C@]3(C)CC[C@]12C
inhibition of growth at 1.5 µM [6]: 19.4%

CC1=C(O)C(=O)C=C2C1=CC=C1[C@@]2(C)CC[C@@]2(C)[C@@H]3C[C@](C)(C(=O)OC/C=C/COC(=O)/C=C(\C#N)c4ccc(F)cc4)CC[C@]3(C)CC[C@]12C
IC50 [2]: 1330 nM
IC50 [3]: 1110 nM
IC50 [4]: 2740 nM
IC50 [5]: 1840 nM

CC1=C(O)C(=O)C=C2C1=CC=C1[C@@]2(C)CC[C@@]2(C)[C@@H]3C[C@](C)(C(=O)OCCCOC(=O)/C=C(\C#N)c4ccccc4)CC[C@]3(C)CC[C@]12C
IC50 [2]: 450 nM
IC50 [3]: 980 nM
inhibition of growth at 1.5 µM [6]: 53.7%
IC50 [4]: 760 nM
IC50 [5]: 1410 nM

CC1=C(O)C(=O)C=C2C1=CC=C1[C@@]2(C)CC[C@@]2(C)[C@@H]3C[C@](C)(C(=O)OCCCCOC(=O)/C=C/c4ccc(C(F)(F)F)cc4)CC[C@]3(C)CC[C@]12C
inhibition of growth at 1.5 µM [6]: 6.19%

COc1ccc(/C(C#N)=C/C(=O)OCCCOC(=O)[C@]2(C)CC[C@]3(C)CC[C@]4(C)C5=CC=C6C(=CC(=O)C(O)=C6C)[C@]5(C)CC[C@@]4(C)[C@@H]3C2)cc1
IC50 [2]: 1750 nM
IC50 [3]: 1100 nM
inhibition of growth at 1.5 µM [6]: 53.4%
IC50 [4]: 1270 nM
IC50 [5]: 1090 nM

CC1=C(O)C(=O)C=C2C1=CC=C1[C@@]2(C)CC[C@@]2(C)[C@@H]3C[C@](C)(C(=O)OCCCCOC(=O)/C(C#N)=C/c4ccc(F)cc4)CC[C@]3(C)CC[C@]12C
inhibition of growth at 1.5 µM [6]: 19%

COc1ccc(/C=C/C(=O)OCCCCOC(=O)[C@]2(C)CC[C@]3(C)CC[C@]4(C)C5=CC=C6C(=CC(=O)C(O)=C6C)[C@]5(C)CC[C@@]4(C)[C@@H]3C2)cc1
inhibition of growth at 1.5 µM [6]: 20.6%

COc1ccc(/C(C#N)=C/C(=O)OC/C=C/COC(=O)[C@]2(C)CC[C@]3(C)CC[C@]4(C)C5=CC=C6C(=CC(=O)C(O)=C6C)[C@]5(C)CC[C@@]4(C)[C@@H]3C2)cc1
IC50 [2]: 1790 nM
IC50 [3]: 1440 nM
IC50 [4]: 2710 nM
IC50 [5]: 1340 nM

CC1=C(O)C(=O)C=C2C1=CC=C1[C@@]2(C)CC[C@@]2(C)[C@@H]3C[C@](C)(C(=O)OCCOC(=O)/C=C(\C#N)c4ccc(C(F)(F)F)cc4)CC[C@]3(C)CC[C@]12C
inhibition of growth at 1.5 µM [6]: 33.3%

CC1=C(O)C(=O)C=C2C1=CC=C1[C@@]2(C)CC[C@@]2(C)[C@@H]3C[C@](C)(C(=O)OCCCOC(=O)/C(C#N)=C/c4ccc(F)cc4)CC[C@]3(C)CC[C@]12C
inhibition of growth at 1.5 µM [6]: 25%

CC1=C(O)C(=O)C=C2C1=CC=C1[C@@]2(C)CC[C@@]2(C)[C@@H]3C[C@](C)(C(=O)OCCOC(=O)/C(C#N)=C/c4ccccc4)CC[C@]3(C)CC[C@]12C
inhibition of growth at 1.5 µM [6]: 24.3%

CC1=C(O)C(=O)C=C2C1=CC=C1[C@@]2(C)CC[C@@]2(C)[C@@H]3C[C@](C)(C(=O)OCCOC(=O)/C=C/c4ccc(F)cc4)CC[C@]3(C)CC[C@]12C
inhibition of growth at 1.5 µM [6]: 27.7%

CC1=C(O)C(=O)C=C2C1=CC=C1[C@@]2(C)CC[C@@]2(C)[C@@H]3C[C@](C)(C(=O)OCCCOC(=O)/C(C#N)=C/c4ccc(C)cc4)CC[C@]3(C)CC[C@]12C
inhibition of growth at 1.5 µM [6]: 34.7%

COc1ccc(/C=C(\C#N)C(=O)OCCOC(=O)[C@]2(C)CC[C@]3(C)CC[C@]4(C)C5=CC=C6C(=CC(=O)C(O)=C6C)[C@]5(C)CC[C@@]4(C)[C@@H]3C2)cc1
inhibition of growth at 1.5 µM [6]: 16.6%

CC1=C(O)C(=O)C=C2C1=CC=C1[C@@]2(C)CC[C@@]2(C)[C@@H]3C[C@](C)(C(=O)OCCOC(=O)/C=C(\C#N)c4ccccc4)CC[C@]3(C)CC[C@]12C
IC50 [2]: 540 nM
IC50 [3]: 700 nM
inhibition of growth at 1.5 µM [6]: 59.6%
IC50 [4]: 650 nM
IC50 [5]: 1020 nM

COc1ccc(/C(C#N)=C/C(=O)OCCCCOC(=O)[C@]2(C)CC[C@]3(C)CC[C@]4(C)C5=CC=C6C(=CC(=O)C(O)=C6C)[C@]5(C)CC[C@@]4(C)[C@@H]3C2)cc1
inhibition of growth at 1.5 µM [6]: 9.57%

CC1=C(O)C(=O)C=C2C1=CC=C1[C@@]2(C)CC[C@@]2(C)[C@@H]3C[C@](C)(C(=O)OCCCCOC(=O)/C(C#N)=C/c4ccc(C(F)(F)F)cc4)CC[C@]3(C)CC[C@]12C
inhibition of growth at 1.5 µM [6]: 7.85%

CC1=C(O)C(=O)C=C2C1=CC=C1[C@@]2(C)CC[C@@]2(C)[C@@H]3C[C@](C)(C(=O)OCCCOC(=O)/C=C(\C#N)c4ccc(C)cc4)CC[C@]3(C)CC[C@]12C
inhibition of growth at 1.5 µM [6]: 21.6%

CC1=C(O)C(=O)C=C2C1=CC=C1[C@@]2(C)CC[C@@]2(C)[C@@H]3C[C@](C)(C(=O)OCCCOC(=O)/C(C#N)=C/c4ccccc4)CC[C@]3(C)CC[C@]12C
inhibition of growth at 1.5 µM [6]: 19.1%

CC1=C(O)C(=O)C=C2C1=CC=C1[C@@]2(C)CC[C@@]2(C)[C@@H]3C[C@](C)(C(=O)OCCCCOC(=O)/C=C(\C#N)c4ccccc4)CC[C@]3(C)CC[C@]12C
inhibition of growth at 1.5 µM [6]: 3.19%
